Assay outcomes (PubChem)
NR2E3 ag-1 – NR2E3 agonists in two-hybrid cells, primary screen, cell-based, luminescence, CHO-S, Gal4-NCOR/VP16-NR2E3. luciferase. inhibition of corepressor binding, % at 3.98 µM. actives 0.35% (n = 360,000);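 active means inhibition above the mean of all tested compounds plus 3 SD, cut at about 70% in these data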;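 further: higher means lower luciferase signal from less NR2E3 corepressor binding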
Target sequence (Q9Y5X4 whole entry, looked up, the tested form may be a part): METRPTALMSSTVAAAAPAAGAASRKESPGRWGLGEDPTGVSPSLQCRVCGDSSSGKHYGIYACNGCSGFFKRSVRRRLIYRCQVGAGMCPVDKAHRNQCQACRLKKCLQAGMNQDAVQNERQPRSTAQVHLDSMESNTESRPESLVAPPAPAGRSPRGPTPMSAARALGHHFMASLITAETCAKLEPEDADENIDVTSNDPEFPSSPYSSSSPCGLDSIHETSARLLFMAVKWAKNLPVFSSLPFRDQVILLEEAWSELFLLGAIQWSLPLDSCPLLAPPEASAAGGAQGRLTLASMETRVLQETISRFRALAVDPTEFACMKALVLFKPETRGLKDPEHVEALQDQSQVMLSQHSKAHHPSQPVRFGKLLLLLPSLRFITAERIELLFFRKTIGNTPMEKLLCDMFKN
Rev-erbA mod – modulators of Rev-erb alpha DNA binding, primary screen, biochemical, FITC-DNA, fluorescence polarization, uHTS; actives 0.79% (n = 370,000); Nuclear receptor subfamily 1 group D member 1 (Homo sapiens), P20393; activity, % at 10 µM; Rev-erbα–FITC-DNA binding, 90 min; AID 1259318, 2017;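 active means activity above about 14%, limit read from the data; passing the limit was not always enough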
NR2E3 ag-2 – inhibitors of NR2E3-RetCOR corepressor binding, primary screen, NR2E3 agonist project, biochemical, TR-FRET, GST-NR2E3, biotin-RetCOR. 1536-well. inhibition of corepressor binding, % at 4.78 µM. actives 0.12% (n = 320,000);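 active means percent inhibition above the cutoff of mean plus 3 SD of all tested compounds, set per screening campaign, cut at about 20% in these data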
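system = GST-tagged NR2E3 plus biotinylated RetCOR corepressor | input = 1.35 nM GST-NR2E3 | also added = 7 nM biotin-RetCOR | schedule = 5 h incubation at 4 °C | measured by = TR-FRET with europium anti-GST and streptavidin-D2, 340 nm excitation | read-out = percent loss of FRET ratio relative to control wells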
PG9 binder – binders of HIV-1 gp120 antibody PG9, primary screen, biochemical, TR-FRET; TR-FRET gp120-PG9 antibody binding; inhibition, % at 6.7 µM; actives 0.43% (n = 360,000); AID 624416, 2012; in the data active means inhibition above about 8.5%
NR2E3 ag conf – NR2E3 agonist confirmation in cells, cell-based, luminescence, CHO-S two-hybrid | shares compounds with NR2E3 ag-1 | actives 51% (n = 2,300) | CHO-S mammalian two-hybrid NR2E3-NCOR, luciferase luminescence | inhibition, % at 3.98 µM;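 active means average inhibition above a cutoff equal to the mean inhibition of all tested compounds plus one SD, cut at about 70% in these data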
GAL4-VP16 luc – GAL4-VP16 reporter modulators, confirmation, counter-screen for NR2E3 agonist project, cell-based, luminescence, CHO-S, high throughput; shares compounds with NR2E3 ag-1; CHO-S GAL4-VP16 luciferase reporter; inhibition, % at 3.98 µM; actives 29% (n = 2,300);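 active means mean inhibition above a cutoff equal to the average over all tested compounds plus one standard deviation, cut at about 70% in these data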;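 further: luciferase from a UAS reporter driven by GAL4-VP16 transactivation; higher means less reporter light so more repression of VP16 activity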
Of the large screens only hits and unclear results are named; the others gave an inactive call (follow-up assays come after a bar, where shown). Compounds with a hit are over-represented: about 1.5% of the library has one in this group of screens.

Cc1csc2ncnc(N3CCN(C(=S)Nc4ccc(C(F)(F)F)cc4)CC3)c12	none | NR2E3 ag conf 95 | GAL4-VP16 luc 83
CCCCCCCCN1CN2Cc3cc(OC)ccc3C2CS1(=O)=O (stereo not given)	none (no result: NR2E3 ag-1, NR2E3 ag-2, PG9 binder)
COc1ccc(NS(=O)(=O)c2ccc(-n3cnnn3)cc2)cc1OC	none | NR2E3 ag conf inactive | GAL4-VP16 luc inactive
CC(CCc1ccccc1)NC(=S)NC(=O)c1ccco1 (stereo not given)	none
CC(=O)N1CC(C)Sc2ccc(S(=O)(=O)NCc3ccc(Cl)cc3)cc21 (stereo not given)	none | NR2E3 ag conf inactive | GAL4-VP16 luc inactive
COc1ccccc1N1CCN(C(=O)c2cc3c(C)nc4ccccc4c3o2)CC1	none | NR2E3 ag conf inactive | GAL4-VP16 luc inactive
CCOC(=O)c1ccc(S(=O)(=O)Nc2ccc3cn[nH]c3c2)cc1	none | NR2E3 ag conf inactive | GAL4-VP16 luc inactive
COc1ccc(-c2nnn3c2Cn2c4ccccc4c(=O)n2[C@@H](C)C3)cc1	none (no result: NR2E3 ag-1, NR2E3 ag-2, PG9 binder)
CC(=NNC(=S)Nc1ccccc1)c1ccccn1	NR2E3 ag-1 85 (no result: NR2E3 ag-2) | NR2E3 ag conf inactive | GAL4-VP16 luc inactive
CCOC(=O)c1cc(NC(=O)c2ccccc2)c(=O)oc1-c1ccccc1	none
O=S(=O)(CC1NCc2ccccc21)NC1CCCC1 (stereo not given)	none (no result: NR2E3 ag-1, NR2E3 ag-2, PG9 binder)
CC(=NNc1nc2ccccc2s1)c1ccncn1	none (no result: NR2E3 ag-2) | NR2E3 ag conf inactive | GAL4-VP16 luc inactive
O=C(NC(=S)N(CCc1ccccc1)CCc1ccccc1)c1ccco1	none | NR2E3 ag conf inactive | GAL4-VP16 luc inactive
Cc1cc(NC2CCCC2)n2ncc(-c3ccccc3)c2n1	none | NR2E3 ag conf inactive | GAL4-VP16 luc inactive
COC(=O)[C@]12C[C@H](CC(=O)NCC3CCCCC3)C(=O)N(Cc3cccc4ccccc34)C1=C[C@H](C(C)C)O[C@@H]2C1CC1	none (no result: NR2E3 ag-1, NR2E3 ag-2, PG9 binder)
CCOC(=O)Cn1cc(CN2CCS(=O)(=O)N(Cc3ccc(F)cc3)C(C(=O)OC)C2)nn1 (stereo not given)	none (no result: NR2E3 ag-1, NR2E3 ag-2, PG9 binder)
CCOCCOC(=O)c1[nH]c2c(c1C)C(=O)CC(c1cc(OC)c(OC)c(OC)c1)C2 (stereo not given)	none | NR2E3 ag conf inactive | GAL4-VP16 luc inactive
CCNc1nc(NCC)nc(-n2nc(C)cc2C)n1	none | NR2E3 ag conf inactive | GAL4-VP16 luc inactive
Cc1nc2ccccc2c2oc(C(=O)NCc3ccccn3)cc12	none
COC(=O)[C@@]12CCCCC=C1N(CCc1ccc(Cl)cc1)C(=O)[C@H]2CC(=O)NCc1cccc(C(F)(F)F)c1	none (no result: NR2E3 ag-1, NR2E3 ag-2, PG9 binder)
Cc1cc(Nc2ccccc2)nc(NCc2ccccc2)n1	NR2E3 ag-1 88 | NR2E3 ag conf 96 | GAL4-VP16 luc 81
COc1cnc(-c2ccccn2)nc1Oc1ccc(F)cc1F	none
Cc1nnc(SCC(=O)NC2CCCC2)n1-c1ccccc1	none
CCC[C@H]1[C@@H](NCC2CCCCC2)CC[C@@]23CCCN2C(=O)CCC[C@@H]13	none (no result: NR2E3 ag-1, NR2E3 ag-2, PG9 binder)
N#Cc1cc2c(nc1SCC(=O)Nc1sc3c(c1C#N)CCC3)CCCCCC2	none
CCOc1ccc(/C(CCC(=O)O)=N/NC(=S)NCCc2ccccc2)cc1	none | NR2E3 ag conf inactive | GAL4-VP16 luc inactive
CCOC(=O)C1=NOC(C(=O)NC2CCCC2)(C(=O)c2ccc(OC)cc2)C1 (stereo not given)	none (no result: NR2E3 ag-1, NR2E3 ag-2, PG9 binder)
O=C(NNS(=O)(=O)c1ccc(F)cc1F)C1Cc2c(ccc3ccccc23)O1 (stereo not given)	none | NR2E3 ag conf 85 | GAL4-VP16 luc 72
CCCCNc1cc(C)nc(NCc2ccccc2)n1	NR2E3 ag-1 83 (no result: Rev-erbA mod, PG9 binder) | NR2E3 ag conf 94 | GAL4-VP16 luc 84
COc1cc(/C=N/NC(=O)c2sc(N)c(C#N)c2C)cc(Br)c1O	none | NR2E3 ag conf inactive | GAL4-VP16 luc inactive
Cc1nn(-c2ccc(Cl)cc2)c(=O)c2ccccc12	none
Cc1nc2ccccc2c2c1CC(C(C)(Cl)Br)O2 (stereo not given)	none | NR2E3 ag conf 78 | GAL4-VP16 luc inactive
CCCCCCCCN1C(=O)[C@@H](CC(=O)NCc2cccc3ccccc23)C[C@@]2(C(=O)OC)C1=C[C@H](COCc1ccccc1)O[C@@H]2C	none (no result: NR2E3 ag-1, NR2E3 ag-2, PG9 binder)
CNc1nc(SC)nc(N(C)C#N)n1	none
Cc1cc(C(=O)CSc2nc3ccc(Cl)cc3[nH]2)c(C)n1CC1CCCO1 (stereo not given)	none | NR2E3 ag conf 80 | GAL4-VP16 luc inactive
C/C(=N\NC(=S)NCCc1ccccc1)c1ccc(Cl)cc1Cl	none
Cc1ccc(Sc2cc(C)nc(-c3ccccn3)n2)cc1	NR2E3 ag-1 86 | NR2E3 ag conf inactive | GAL4-VP16 luc inactive
Cc1ccc2cc3cc(C(=O)NCc4ccco4)oc3nc2c1	none | NR2E3 ag conf inactive | GAL4-VP16 luc inactive
O=S(=O)(Nc1ccc2c(c1)OCCO2)c1ccc2oc3ccccc3c2c1	NR2E3 ag-1 81 | NR2E3 ag conf 84 | GAL4-VP16 luc inactive
NS(=O)(=O)c1ccc(CNc2ncnc3sccc23)cc1	none
O=C(C1CC1)N1CCc2cc(Br)cc(S(=O)(=O)N3CCN(c4ccccn4)CC3)c21	NR2E3 ag-1 87 | NR2E3 ag conf 90 | GAL4-VP16 luc inactive
Cc1nc(SCc2ccc(Cl)c(Cl)c2)ncc1C(=O)O	none | NR2E3 ag conf inactive | GAL4-VP16 luc inactive
Cc1cc(C)c(C#N)c(SCc2nnc(-c3ccccc3[N+](=O)[O-])o2)n1	none
Cc1nn(C)c(Cl)c1NC(=O)OCc1ccc(Cl)cc1Cl	none | NR2E3 ag conf 91 | GAL4-VP16 luc inactive
COCCN(C(=O)COC(=O)CCSc1ccc(F)cc1)c1c(N)n(Cc2ccccc2)c(=O)[nH]c1=O	none
Cc1ccc(CNC(=O)c2[nH]c(C(F)(F)F)nc2-c2ccccc2)cc1	none (no result: NR2E3 ag-2)
CC(COc1cccc(F)c1)CN1CCC(C(O)(c2ccccc2)c2ccccc2)CC1 (stereo not given)	none (no result: NR2E3 ag-1, NR2E3 ag-2, PG9 binder)
Nc1ncnc2c1c(-c1ccc(Oc3ccccc3)cc1)cn2C1CCCC1	NR2E3 ag-1 74 | NR2E3 ag conf 86 | GAL4-VP16 luc 72
c1ccc2c(c1)OCC(CNc1ncnc3sccc13)O2 (stereo not given)	NR2E3 ag-1 84 (no result: Rev-erbA mod) | NR2E3 ag conf 97 | GAL4-VP16 luc 87
C/C(=N\NC(=S)NCc1ccccc1)c1ccccc1	none | NR2E3 ag conf inactive | GAL4-VP16 luc inactive
COc1ccc(NS(=O)(=O)c2ccc3c(c2)OCCO3)cc1OC	NR2E3 ag-1 100 | NR2E3 ag conf 84 | GAL4-VP16 luc 73
O=C(NCC1CCCN1S(=O)(=O)c1cccs1)c1ccc([N+](=O)[O-])cc1 (stereo not given)	none
